Data reported in ChEMBL document CHEMBL1138269, “Antimicrobial lexitropsins containing amide, amidine, and alkene linking groups” (J Med Chem, 2007).
Converted amounts (≈) assume the structure as drawn. The source made the active and inactive calls. The calls are words filed in the database; no cut-off is given here.

How the values were obtained:
[1] = test system: Enterococcus faecalis; assay: Antibacterial activity against Streptococcus faecalis NCTC 775; assay type: functional; settings: Enterococcus faecalis, NCTC 775; read-out: MIC
How it was run: (§1)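 Broth microdilution in Mueller-Hinton broth. Samples were dissolved in sterile water to 200 µg mL-1 as the working solution and doubling dilutions were made across rows. Plates were incubated at 37 °C and inspected visually, with resazurin added as growth indicator. MIC reported in µg mL-1.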

[2] = test system: Aspergillus niger; assay: Antifungal activity against Aspergillus niger IMI 149007; assay type: functional
How it was run: (§2)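 Antifungal microdilution in Sabouraud broth. Test sample at 200 µg mL-1 working solution in sterile water was serially doubled down successive rows. Incubation was at 25 °C, followed by visual growth check and addition of resazurin indicator. Read-out is MIC in µg mL-1.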

[3] = test system: Staphylococcus aureus; assay: Antibacterial activity against methicillin-sensitive Staphylococcus aureus NCTC 6571; assay type: functional; settings: Staphylococcus aureus, NCTC 6571; read-out: MIC; how it was run: as §1
[4] = test system: Staphylococcus aureus; assay: Antibacterial activity against methicillin-resistant Staphylococcus aureus clinical isolate 5; assay type: functional
How it was run: (§3)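 Broth microdilution MIC against clinical S. aureus isolates (incl. MRSA), run per NCCLS guidelines in 96-well plates. Test sample dissolved in sterile water to a 200 µg mL-1 working concentration, then doubling dilutions in Mueller-Hinton broth. Incubated at 37 °C, growth read visually plus resazurin indicator. MIC reported in µg/mL.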

[5] = test system: Staphylococcus aureus; assay: Antibacterial activity against Staphylococcus aureus LS1 in mouse at 20 mg/kg, ip; assay type: functional, organism-based; parameters: dose 20 mg/kg
How it was run: (§4)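 Mice of 18-22 g, five per group, were inoculated intravenously with 50 million cfu of S. aureus LS-1, which causes bacteraemia and then joint localization within 3-4 days. A single dose (groups at 60, 40, 20 or 10 mg/kg) was given iv or ip. Joint inflammation was scored, with caliper measurement of affected joint diameter.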

[6] = test system: Staphylococcus aureus; assay: Antibacterial activity against methicillin-resistant Staphylococcus aureus clinical isolate 1; assay type: functional; how it was run: as §3
[7] = test system: Staphylococcus aureus; assay: Antibacterial activity against methicillin-resistant Staphylococcus aureus clinical isolate 2; assay type: functional; how it was run: as §3
[8] = test system: Mycolicibacterium fortuitum; assay: Antibacterial activity against Mycobacterium fortuitum NCTC 10394; assay type: functional; how it was run: as §1
[9] = test system: HS27; assay: Cytotoxicity against human HS27 cells; assay type: cell-based
[10] = test system: L929; assay: Cytotoxicity against mouse L929 cells; assay type: cell-based
[11] = test system: Staphylococcus aureus; assay: Antibacterial activity against methicillin-resistant Staphylococcus aureus clinical isolate 3; assay type: functional; how it was run: as §3
[12] = test system: Candida albicans; assay: Antifungal activity against Candida albicans NCPF 3179; assay type: functional; settings: Candida albicans; read-out: MIC; how it was run: as §2
[13] = test system: Staphylococcus aureus; assay: Antibacterial activity against methicillin-resistant Staphylococcus aureus clinical isolate 4; assay type: functional; how it was run: as §3
[14] = test system: Jurkat; assay: Cytotoxicity against human Jurkat cells; assay type: cell-based
[15] = test system: A-375; assay: Cytotoxicity against human A375 cells; assay type: cell-based
[16] = Cytotoxicity against human TE671 cells; assay type: cell-based; settings: te-671
[17] = test system: Staphylococcus aureus; assay: Antibacterial activity against Staphylococcus aureus LS1 in mouse at 40 mg/kg, ip; assay type: functional, organism-based; parameters: dose 40 mg/kg; how it was run: as §4
[18] = test system: H9c2; assay: Cytotoxicity against rat H9C2 cells; assay type: cell-based

Row | SMILES | MIC [1] | MIC [2] | MIC [3] | MIC [4] | Activity [5] | MIC [6] | MIC [7] | MIC [8] | Activity [9] | Activity [10] | MIC [11] | MIC [12] | MIC [13] | Activity [14] | Activity [15] | Activity [16] | Activity [17] | Activity [18]
1 | Cn1cc(NC(=O)c2cc(NC(=O)c3ccc(/C=C/c4cnc5ccccc5c4)cc3)cn2C)cc1C(=O)NCCN1CCOCC1 [MGB-BP-3] | 25 µg/mL (≈ 39.6 µM) | 25 µg/mL (≈ 39.6 µM) | 3 µg/mL (≈ 4.75 µM) | 0.12 µg/mL (≈ 0.19 µM) | Active | 0.12 µg/mL (≈ 0.19 µM) | 0.25 µg/mL (≈ 0.396 µM) | 50 µg/mL (≈ 79.1 µM) | Non-toxic | Non-toxic | 0.12 µg/mL (≈ 0.19 µM) | 50 µg/mL (≈ 79.1 µM) | 0.25 µg/mL (≈ 0.396 µM) |  |  |  |  | 
2 | COc1ccc(/C=C/c2ccc(C(=O)Nc3cc(C(=O)Nc4cc(C(=O)NCCN5CCOCC5)n(C)c4)n(C)c3)cn2)cc1 | 6 µg/mL (≈ 9.81 µM) | 50 µg/mL (≈ 81.7 µM) | 6 µg/mL (≈ 9.81 µM) | 0.5 µg/mL (≈ 0.817 µM) |  | 0.5 µg/mL (≈ 0.817 µM) | 4 µg/mL (≈ 6.54 µM) | 50 µg/mL (≈ 81.7 µM) |  | Non-toxic | 2 µg/mL (≈ 3.27 µM) | 25 µg/mL (≈ 40.9 µM) | 2 µg/mL (≈ 3.27 µM) | Non-toxic | Non-toxic | Non-toxic | Active | Non-toxic
3 | COc1cccc(/C=C/c2cc(C(=O)Nc3cc(C(=O)Nc4cc(C(=O)NCCCN(C)C)n(C)c4)n(C)c3)n(C)c2)c1 | 25 µg/mL (≈ 42.7 µM) | > 50 µg/mL | > 50 µg/mL | 32 µg/mL (≈ 54.6 µM) |  | 32 µg/mL (≈ 54.6 µM) | 32 µg/mL (≈ 54.6 µM) | > 50 µg/mL |  |  | 32 µg/mL (≈ 54.6 µM) | 50 µg/mL (≈ 85.4 µM) | 32 µg/mL (≈ 54.6 µM) |  |  |  |  | 
4 | CC(C)CCc1sc(NC(=O)c2cc(NC(=O)c3cc4ccccc4cn3)cn2C)nc1C(=O)NCCCN(C)C | 50 µg/mL (≈ 86.8 µM) | > 50 µg/mL | 50 µg/mL (≈ 86.8 µM) | > 64 µg/mL |  | > 64 µg/mL | > 64 µg/mL | > 50 µg/mL |  |  | > 64 µg/mL | > 50 µg/mL | > 64 µg/mL |  |  |  |  | 
5 | CSc1ccc(/C=C/c2ccc3cc(C(=O)Nc4cc(C(=O)Nc5cc(C(=O)NCCN6CCOCC6)n(C)c5)n(C)c4)ccc3n2)cc1 | > 50 µg/mL | > 50 µg/mL | > 50 µg/mL | > 64 µg/mL |  | 4 µg/mL (≈ 5.9 µM) | > 64 µg/mL | > 50 µg/mL |  |  | > 64 µg/mL | > 50 µg/mL | > 64 µg/mL |  |  |  |  | 
6 | CC(C)c1sc(NC(=O)c2cc(NC(=O)c3cc(NC(=O)c4ccc5c(c4)OCO5)cn3C)cn2C)nc1C(=O)NCCCN(C)C | 25 µg/mL (≈ 37.7 µM) | > 50 µg/mL | 13 µg/mL (≈ 19.6 µM) | 64 µg/mL (≈ 96.6 µM) |  | 8 µg/mL (≈ 12.1 µM) | 64 µg/mL (≈ 96.6 µM) | > 50 µg/mL |  |  | 64 µg/mL (≈ 96.6 µM) | > 50 µg/mL | 64 µg/mL (≈ 96.6 µM) |  |  |  |  | 
7 | CC(=N)Nc1cc(C(=O)Nc2cc(C(=O)Nc3cc(C(=O)NCCCN4CCOCC4)n(C)c3)n(C)c2)n(C)c1 | > 50 µg/mL | > 50 µg/mL | > 50 µg/mL | > 64 µg/mL |  | > 64 µg/mL | > 64 µg/mL | > 50 µg/mL |  |  | > 64 µg/mL | > 50 µg/mL | > 64 µg/mL |  |  |  |  | 
8 | CN(C)CCCNC(=O)c1cc(NC(=O)c2cc(NC(=O)c3ccc(/C=C/c4ccncc4)cc3)cn2C)cn1C | 25 µg/mL (≈ 45.2 µM) | > 50 µg/mL | 50 µg/mL (≈ 90.3 µM) | > 64 µg/mL |  | 16 µg/mL (≈ 28.9 µM) | 32 µg/mL (≈ 57.8 µM) | > 50 µg/mL |  |  | 64 µg/mL (≈ 116 µM) | > 50 µg/mL | > 64 µg/mL |  |  |  |  | 
